Blank lines part the entries; values can stand above or below the compound they belong to.
Experiments:
[1] = Apparent terminal half life in CD-1 mouse at 3 mg/kg, iv; type: ADME, organism-based; parameters: dose 3 mg/kg, route intravenous; settings: in vivo, read-out: betat1/2(app) (converted)
Procedure, shortened: (§1)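 Male CD1 mice got a single intravenous dose of 3 mg/kg. Drug levels were measured in plasma and brain. The first sampling time was 5 min post-dose. Apparent terminal half-life and brain/plasma AUC(0-inf) were derived from the concentration-time profiles.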

[2] = Cmax in brain of CD-1 mouse at 3 mg/kg, iv after 5 mins; type: ADME, organism-based; parameters: dose 3 mg/kg, route intravenous; procedure, shortened: as §1
[3] = biological target: T1, Cannabinoid receptor 2 (Homo sapiens, UniProt P34972); experiment: Agonist activity at human CB2 receptor expressed in CHO CRE-luc cells; type: functional, cell-based
[4] = biological target: T1, Cannabinoid receptor 2; experiment: Binding affinity to human CB2 receptor expressed in CHO cells; type: cell-based
[5] = Drug uptake in cerebellum of baboon neuroinflammation model at 110 +/- 34 MBq, iv after 20 mins by PET imaging analysis; type: ADME, organism-based; settings: papio anubis, in vivo
Procedure, shortened: (§2)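 Baboons (Papio anubis) received [¹⁸F]-d₂-3 (110 34 MBq) iv. PET images were acquired over 180 min on a Siemens Biograph mCT camera with arterial blood sampling. Regional time-activity curves (frontal, occipital, temporal and parietal cortex, cerebellum) were expressed as SUV, and whole-brain uptake as percent injected dose. Where used, LPS (0.05 or 0.1 mg/kg) was given iv 4 h before the radiotracer.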

[6] = Drug uptake in perietal cotrex of baboon neuroinflammation model at 110 +/- 34 MBq, iv after 20 mins by PET imaging analysis; type: ADME, organism-based, Parietal cortex; settings: papio anubis, in vivo; procedure, shortened: as §2
[7] = Drug uptake in temporal cotrex of baboon neuroinflammation model at 110 +/- 34 MBq, iv after 20 mins by PET imaging analysis; type: ADME, organism-based, Temporal cortex; settings: papio anubis, in vivo; procedure, shortened: as §2
[8] = Drug uptake in occipital cotrex of baboon neuroinflammation model at 110 +/- 34 MBq, iv after 20 mins by PET imaging analysis; type: ADME, organism-based, Occipital cortex; settings: papio anubis, in vivo; procedure, shortened: as §2
[9] = Drug uptake in frontal cortex of baboon neuroinflammation model at 110 +/- 34 MBq, iv after 20 mins by PET imaging analysis; type: ADME, organism-based; settings: papio anubis, in vivo; procedure, shortened: as §2
[10] = tested on: Brain; experiment: Drug uptake in whole brain of baboon neuroinflammation model at 110 +/- 34 MBq, iv after 20 mins by PET imaging analysis; type: ADME, organism-based; settings: papio anubis, in vivo; procedure, shortened: as §2
[11] = Drug metabolism in baboon neuroinflammation model plasma assessed as compound remaining at 110 +/- 34 MBq, iv administered 180 mins post LPS-challenge by HPLC analysis; type: ADME, organism-based; settings: papio anubis, read-out: Stability
Procedure, shortened: (§3)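 Radiotracer [¹⁸F]-d₂-3 (110 34 MBq) was given iv to rhesus macaque or baboon, with arterial blood sampled over 180 min. Parent fraction in plasma was determined by reverse-phase HPLC in a subset of samples. Where used, LPS (0.05 or 0.1 mg/kg) was given iv 4 h before the radiotracer.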

[12] = Drug metabolism in baboon neuroinflammation model plasma assessed as compound remaining at 110 +/- 34 MBq, iv after 180 mins by HPLC analysis; type: ADME, organism-based; settings: papio anubis, read-out: Stability; procedure, shortened: as §3
[13] = Drug metabolism in rhesus monkey plasma assessed as compound remaining at 110 +/- 34 MBq, iv after 180 mins by HPLC analysis; type: ADME, organism-based, Macaca mulatta; settings: read-out: Stability; procedure, shortened: as §3
[14] = biological target: Cannabinoid receptor 1 (Homo sapiens, UniProt P21554); experiment: Binding affinity to human CB1 receptor
[15] = biological target: T1, Cannabinoid receptor 2; experiment: Binding affinity to human CB2 receptor

T1 sequence (P34972 whole entry): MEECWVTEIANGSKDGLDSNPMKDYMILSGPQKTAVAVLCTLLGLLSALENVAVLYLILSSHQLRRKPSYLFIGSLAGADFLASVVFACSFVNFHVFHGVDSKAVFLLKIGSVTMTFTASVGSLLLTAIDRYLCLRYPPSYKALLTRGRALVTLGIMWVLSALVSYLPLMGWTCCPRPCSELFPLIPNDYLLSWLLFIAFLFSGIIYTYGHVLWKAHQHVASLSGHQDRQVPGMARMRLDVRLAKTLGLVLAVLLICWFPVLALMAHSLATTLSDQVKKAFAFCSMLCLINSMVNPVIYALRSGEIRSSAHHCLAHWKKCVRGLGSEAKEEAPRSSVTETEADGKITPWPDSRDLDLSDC
Cannabinoid receptor 1, sequence (P21554 whole entry): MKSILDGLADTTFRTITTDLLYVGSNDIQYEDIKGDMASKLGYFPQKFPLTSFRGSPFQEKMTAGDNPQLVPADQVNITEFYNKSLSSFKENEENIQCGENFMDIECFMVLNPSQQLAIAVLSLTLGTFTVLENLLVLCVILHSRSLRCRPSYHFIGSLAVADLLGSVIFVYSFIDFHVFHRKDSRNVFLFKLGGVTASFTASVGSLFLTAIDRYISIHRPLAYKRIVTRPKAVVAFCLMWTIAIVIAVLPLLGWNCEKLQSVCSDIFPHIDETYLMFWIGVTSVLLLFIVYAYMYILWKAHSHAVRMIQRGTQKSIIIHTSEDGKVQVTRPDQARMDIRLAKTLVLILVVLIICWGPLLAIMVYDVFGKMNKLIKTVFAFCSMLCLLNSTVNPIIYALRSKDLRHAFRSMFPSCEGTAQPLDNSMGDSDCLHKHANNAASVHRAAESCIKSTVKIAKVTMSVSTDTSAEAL

half-life [1]: 57.6 min | Cmax [2]: 2300 ng/g | EC50 [3]: 0.78 nM | IC50 [4]: 1.4 nM
SMILES: CC(C)(O)c1cc(-c2nc(NCCc3ccc(F)cc3)nc(OCF)n2)ccc1Cl

SUV [5]: 0.7 g/mL | SUV [6]: 0.7 g/mL | SUV [7]: 0.7 g/mL | SUV [8]: 0.7 g/mL | SUV [9]: 0.7 g/mL | Drug uptake [10]: 0.5 %ID | remaining at 3 h [11]: 15% | remaining at 3 h [12]: 35% | remaining at 3 h [13]: 35%
SMILES: [2H]C([2H])([18F])Oc1nc(NCCc2ccc(F)cc2)nc(-c2ccc(Cl)c(C(C)(C)O)c2)n1

IC50 [14]: 300 nM | IC50 [15]: 0.58 nM
SMILES: COc1nc(NCCc2ccc(F)cc2)nc(-c2ccc(Cl)c(C(C)(C)O)c2)n1

Reference: ChEMBL document CHEMBL3098084, “Synthesis and preliminary evaluation of a new fluorine-18 labelled triazine derivative for PET imaging of cannabinoid CB2 receptor” (Bioorg Med Chem Lett, 2014)
